Most compounds without a hit are left out; they make up all but 5.7% or so of the library.
SKKanGAS inh: SKKanGAS growth inhibition | S. pyogenes SKKanGAS, kanamycin growth, BacTiter-Glo, 6 h | inhibition, % at 7.5 µM | hit rate 1.3% among 300,000 | AID 1662;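 active = mean replicate score, as percent of positive control median, at least 50; inconclusive = mean below 50 but one replicate at or above 50; inactive = mean and every replicate below 50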;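 also: strain carries kanamycin resistance gene driven by streptokinase promoter and grows in 40 µg/ml kanamycin; loss of luminescence reflects streptokinase promoter inhibition or plain growth inhibition; 0% = median of DMSO wells and 100% = positive control at its reference dose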
Calb FLC: C. albicans growth modulation with fluconazole; growth inhibition, % (no concentration beside the values); C. albicans CaCi-2 (fluconazole-resistant clinical isolate) + fluconazole, Alamar Blue growth, 48 h; hit rate 0.57% among 300,000;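 active = growth inhibition above about 58% in most replicates, limit read from the data, passing the limit was not always enough; inconclusive = exactly half the replicates above a set limit; inactive = most replicates below a set limit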;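 also: all wells also contain fluconazole at 8 µg/ml as a sub-toxic cotreatment; 0% = median of DMSO wells and 100% = median of geldanamycin control wells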
CSC inhib: cancer stem cell inhibition; hit rate 1.1% among 300,000; inhibition, % at 7.5 µM; cancer stem cell-like cells viability, luminescence; in the data active = inhibition above about 75%; inconclusive = no clear call, values can overlap the other calls; tested in HMLE shEcad cells
Beta apoptosis: blocks beta cell apoptosis | INS-1E cytokine-induced death, ATP luminescence, 48 h; percent of positive-control rescue, neutral wells zero | protection from apoptosis, % (concentration not given with the values) | hit rate 0.8% among 300,000;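 active = Every replicate reaches about 75%, or at least half do and their mean reaches it too, limit read from the data; inconclusive = At least half of replicates reach the limit but their mean does not; inactive = Under half of replicates reach the limit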;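 also: 0% = cytokine-treated negative control wells and 100% = positive control rescue; higher means more ATP so stronger rescue from cytokine killing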
T cruzi repl: blocks replication of Trypanosoma cruzi. hit rate 1.4% among 300,000. inhibition, % (test concentration not listed). T. cruzi beta-gal in NIH3T3, luminescence, 90 h. AID 1885;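 active = mean inhibition across valid replicates above about 55%, limit read from the data; inconclusive = mean below that limit but half or more replicates reach it; inactive = mean below it, under half of replicates reach it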;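 also: signal also drops with host cell toxicity which is not excluded here; 0% = plate median of DMSO wells and 100% = zero luminescence signal; higher percent means less beta-gal luminescence so fewer parasites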
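Read-out: Parasite load inhibition, % | Test system: Mouse NIH/3T3 fibroblasts infected with β-gal-expressing T. cruzi Tulahuen C4 | Amount: 5,000 cells/well | Medium: DMEM, 2% fetal bovine serum | Signal: GalScreen β-gal luminescence, detergent lysis, 60 min | Timing: 3 h attach, ≥90 h co-culture | Also added: Tulahuen C4 trypomastigotes, 5000/well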
Mdm2-MdmX inh: disrupts the human Mdm2-MdmX interaction; O15151+Q00987; SaOS-2 split-luciferase Mdm2/MdmX complementation, luminescence; inhibition, % at 8 µM; hit rate 3% among 330,000; AID 485346;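 active = inhibition of at least 50% at 8 µM in the primary screen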
* = called active by the depositor; ? = inconclusive; . = not tested or not shown.

SMILES	SKKanGAS inh	Calb FLC	CSC inhib	Beta apoptosis	T cruzi repl	Mdm2-MdmX inh
CCOc1ccc(CN2CCCC(CNC(=O)c3ccc(F)cc3)C2)cc1CO (stereo unspecified)	-2.5	-11.9	2.9	-16.7	62.1*	-15.3
COc1cc(NC(=O)c2cnc(N)s2)cc(C(=O)Nc2cccc(C(F)(F)F)c2)c1	11.5	-5.3	50.2	2.5	6.9	35.2
N#Cc1ccccc1OCC(=O)Nc1ccc(S(=O)(=O)N2CCOCC2)cc1	.	.	8.3	3.0	.	24.9
Cc1cccc2c1cnn2C(=O)Nc1ccccc1Cl	4.4	6.4	0.9	-2.0	2.7	-65.0
CCOc1cc(CNCCc2ccc(S(N)(=O)=O)cc2)ccc1OCc1ccccc1	-4.7	-14.4	3.3	33.9	30.3	.
C[C@@]12C(=O)Nc3ccc(Br)cc3C(=O)N1[C@H]1c3cc(Br)ccc3OC[C@@H]1[C@@H]2c1ccccc1	.	.	-1.2	15.8	.	27.1
CCSc1nsc(NC(=O)Nc2ccccc2F)n1	1.4	-3.5	7.1	19.0	-0.7	-49.5
O=C(O)c1ccc(Nc2cnc3ccccc3n2)cc1	1.2	94.6*	2.6	-6.3	-3.4	-13.2
CCCC1=Nc2cc(C(=O)NCCN3CCOCC3)ccc2Sc2ccccc21	-7.7	-5.7	23.3	0.1	17.7	4.3
S=C(N/N=C/c1ccc2ncccc2c1)Nc1ccccc1	3.5	87.8*	-1.2	12.8	30.5	-46.9
CCCc1cc(=O)[nH]c(SCC(=O)N2c3ccccc3NC(=O)C2(C)C)n1	.	.	-0.7	-0.3	.	9.9
COc1cccc(/C=C2\SC(=O)N(CCC(=O)NCCCn3ccnc3)C2=O)c1	-0.7	-7.6	14.8	32.6	-1.7	-18.1
CC(C)N(C)S(=O)(=O)c1ccc(NC(=O)C2=COCCO2)cc1	.	.	.	0.5	.	-16.4
CCOc1ccccc1N1CCN(c2ncnc3scc(-c4ccc(OC)cc4)c23)CC1	35.5	-6.4	6.9	4.3	60.7*	49.3
COc1cccc(OCC(O)CN2CCN(CCN3C(=O)c4cccc5cccc(c45)C3=O)CC2)c1 (stereo unspecified)	9.8	-13.2	22.6	17.1	69.7*	-10.6
CCc1cccc(C)c1NC(=S)NCc1ccc2c(c1)cc(C)n2C	6.6	124.1*	.	11.9	47.8	32.3
Cc1ccc2c(=O)[nH]c(Nc3nc(C)cc(-c4ccccc4)n3)nc2c1	89.0*	13.1	7.6	15.2	17.5	28.3
Cc1ccc(NC(=O)COc2ccc(CCO)cc2-n2nc3ccccc3n2)cc1C	20.1	-4.1	60.0	1.2	56.7*	18.7
C=CCn1c(N2C(=O)CC(Cc3ccccc3)C2=O)nc2ccccc21 (stereo unspecified)	63.7*	26.4	3.3	8.4	-1.4	-3.4
CCN(C(=O)COC(=O)CN(C)S(=O)(=O)c1ccc(NC(C)=O)cc1)C1CCS(=O)(=O)C1 (stereo unspecified)	-5.8	3.4	2.9	0.5	1.6	11.2
CC(=O)Nc1ccc(S(=O)(=O)N(C)c2ccc(OCCOc3cccc(C)c3)cc2)cc1	.	.	-2.1	4.3	.	21.8
CCC(=O)N1c2ccc(S(=O)(=O)N3CCN(c4ccc([N+](=O)[O-])cc4)CC3)cc2CC1C (stereo unspecified)	2.3	-22.7	8.2	92.1*	3.6	18.0
CCc1nc(NC(C)(C)C)c2cnn(-c3ccccc3)c2n1	24.9	8.6	95.3*	-1.0	20.5	-9.9
O=C(CSC1=NNC(c2ccccn2)S1)Nc1ccc(C(F)(F)F)cc1 (stereo unspecified)	48.2	-0.6	93.4*	8.6	17.7	-4.6
O=C(COc1ccccc1-c1ccccc1)N/N=C/c1ccc2ccccc2c1	88.2*	2.6	100.5*	97.1*	13.1	.
SMILES	SKKanGAS inh	Calb FLC	CSC inhib	Beta apoptosis	T cruzi repl	Mdm2-MdmX inh
CC1CC(=O)Nc2ccccc2N1C(=O)CSc1nnnn1C (stereo unspecified)	.	.	-9.0	-5.4	.	-10.9
CCOC(=O)c1c(C)[nH]c(C(=O)OCC(=O)Nc2sc(C(=O)N(C)C)c(C)c2C(=O)OCC)c1C	-3.2	-4.1	2.2	6.0	68.7*	36.7
COc1ccc(N2CCN(c3ncnc4c3cnn4-c3ccc(C)cc3C)CC2)cc1	-2.3	-12.3	-12.3	.	?	27.2
COc1ccc(OC)c(CC(=O)Nc2ccc3c(c2)CCC3)c1	-0.9	5.9	1.2	-1.7	6.5	-3.7
Cc1ccc(-c2csc(NC(=O)c3c(C)noc3C)n2)s1	.	.	1.0	123.9*	.	-3.1
O=C(N/N=C/c1cc([N+](=O)[O-])ccc1O)c1cccc(N2CCCC2=O)c1	55.4*	-1.2	-7.5	1.4	-9.7	21.9
Cc1ccc2nc(-c3ccccn3)c(NC3CCCC3)n2c1	96.3*	-5.1	28.6	102.3*	67.7*	29.8
CC[C@@]1(C(=O)OC)N[C@H](CN(C)S(=O)(=O)c2ccc(C(C)(C)C)cc2)[C@@H]2C(=O)N(C)C(=O)[C@@H]21	.	.	.	.	.	23.6
O=C(NN1C(=O)NC2(CCCCC2)C1=O)c1ccc(Cl)s1	.	.	.	-0.1	.	0.7
Cc1cccc2cc(CN(Cc3ccco3)C(=O)Nc3cccc(C#N)c3)c(Cl)nc12	14.1	5.5	26.2	10.6	60.2*	37.7
Cc1ccc(S(=O)(=O)NCCC(=O)Nc2ncccc2O)cc1C	-3.5	-8.3	-11.9	-3.4	1.5	14.0
CCCSc1nsc(NC(=O)CCC)n1	21.1	-4.0	14.7	4.3	56.4*	-118.9
O=C1c2ccccc2C(=O)N1CC#CCN1CCN(C(c2ccccc2)c2ccccc2)CC1	-8.9	8.6	96.1*	-1.9	9.8	15.5
CC1=C(CC[C@@H](C)CO)OC2CC3C4CCC5CC(O)CCC5(C)C4CC(=O)C3(C)C12 (stereo partly specified)	3.3	86.9*	0.3	-3.3	9.4	44.9
CCCOc1cc(N(CC)CC)ccc1/C=C(/C#N)c1nc2ccc(C)cc2[nH]1	61.5*	5.2	58.4	44.9	63.5*	49.1
O=C1NC(Cc2ccccc2)c2nc3ccccc3c(=O)n2-c2ccc(Cl)cc21 (stereo unspecified)	.	.	-13.4	-5.7	.	-10.6
O=C(NNC(=O)c1cccs1)c1cccc(F)c1	-5.5	-0.5	-15.3	-6.3	4.7	-18.3
CC1CCN(CCCCOc2ccc([N+](=O)[O-])cc2)CC1	-6.7	-7.6	33.2	1.6	19.9	-0.9
Cc1ccccc1N=C1SC(CC(=O)Nc2ccc3ccccc3c2)C(=O)N1Cc1ccccn1 (stereo unspecified)	34.1	1.4	78.1*	3.3	41.5	36.5
FC(F)(F)c1ccccc1/C=N/n1c(C2CCCCC2)n[nH]c1=S	56.0*	26.6	.	.	-7.0	0.5
Cc1nn(Cc2ccc(C(=O)Nc3nccs3)cc2)c(C)c1Cl	1.7	-10.6	83.2*	0.3	-50.0	-9.3
COc1ccccc1-c1cc(C(=O)N2CCOCC2)no1	20.1	8.6	-11.2	3.6	-4.3	1.1
COc1ccc(C(=O)Nc2ccc(Cl)cc2F)cc1S(=O)(=O)N1CCCC1	.	.	-8.3	-6.2	.	21.5
CC(C)(C)C1=CC(=O)C(=O)C(C(C)(C)C)=C1	-4.4	-43.6	62.5	-0.1	73.8*	18.4

Screening results (PubChem)
